In brackets after ≈: the same amount, converted by molar mass.
Assays:
[1] = test system: Staphylococcus aureus; test: Serum effect on MIC against Staphylococcus aureus (Smith) as ratio of MIC value in presence and absence of 50% fetal calf serum; assay type: functional
How it was run: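 Broth microdilution MIC was repeated with 50% fetal calf serum added to the growth medium (LB for S. aureus, brain-heart infusion broth for E. faecalis). The inoculum was (3-7) × 10^5 CFU/mL in 1% DMSO, incubated at 37 °C for 16-24 h, and read by OD600. The serum effect is the MIC with serum relative to the MIC without serum.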

[2] = test system: Enterococcus faecium; test: In vitro minimum inhibitory concentration against Enterococcus fecium upon incubation at 37 degree C for 16 to 24 hr by dissolving in DMSO (1%); assay type: functional
How it was run: (§1)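 Broth microdilution (modified NCCLS M7-A4). Enterococci grown to log phase in brain-heart infusion broth, seeded at (3-7) × 10⁵ CFU/mL. Compounds 2-fold diluted from DMSO stocks, 20 to 1.25 µg/mL, final 1% DMSO, in duplicate. Incubated 37 °C, 16-24 h, with shaking. OD600 read.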

[3] = test system: Enterococcus faecium; test: In vitro minimum inhibitory concentration against Vancomycin resistant Enterococci faecium upon incubation at 37 degree C for 16 to 24 hr by dissolving in DMSO (1%); assay type: functional; how it was run: as §1
[4] = test system: Staphylococcus aureus; test: In vitro minimum inhibitory concentration against Staphylococcus aureus upon incubation at 37 degree C for 16 to 24 hr by dissolving in DMSO (1%); assay type: functional
[5] = test system: Enterococcus faecalis; test: In vitro minimum inhibitory concentration against Enterococcus faecalis upon incubation at 37 degree C for 16 to 24 hr by dissolving in DMSO (1%); assay type: functional
How it was run: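 Log-phase E. faecalis was grown in brain-heart infusion broth and seeded at (3-7) × 10^5 CFU/mL. Duplicate 2-fold dilutions ran from 20 to 1.25 µg/mL, final 1% DMSO. After 16-24 h at 37 °C with shaking, OD600 was read.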

[6] = test system: Staphylococcus aureus; test: In vitro minimum inhibitory concentration against Methicillin-resistant Staphylococcus aureus upon incubation at 37 degree C for 16 to 24 hr by dissolving in DMSO (1%); assay type: functional
How it was run: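 Broth microdilution (modified NCCLS M7-A4). Staphylococci grown to log phase in Luria broth, seeded at (3-7) × 10⁵ CFU/mL. Compounds 2-fold diluted from DMSO stocks, 20 to 1.25 µg/mL, final 1% DMSO, in duplicate. Incubated 37 °C, 16-24 h, with shaking. OD600 read.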

[7] = target: DNA polymerase III PolC-type (Bacillus subtilis (strain 168), UniProt P13267); test: Inhibitory concentration against Bacillus subtilis DNA polymerase IIIC using [3H]dTMP 250 pM (30 degree C for 10 min)
How it was run: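 Homogeneous recombinant B. subtilis pol IIIC, 0.025-0.06 units, acted on activated calf thymus DNA with Mg2+, DTT, glycerol, dATP, dCTP, dTTP and [3H]dTTP, without dGTP. Compounds were serially diluted from DMSO. Reactions ran 10 min at 30 °C, were stopped with TCA-pyrophosphate, and the filter-collected precipitate was scintillation counted. Apparent Ki was read directly from this truncated assay; average standard deviation ±44%.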

[8] = test system: Bacillus subtilis; test: In vitro minimum inhibitory concentration against Bacillus subtilis upon incubation at 37 degree C for 16 to 24 h; assay type: functional
[9] = test system: Staphylococcus aureus; test: In vitro minimum inhibitory concentration against Staphylococcus aureus (Smith) upon incubation at 37 degree C for 16 to 24 hr by dissolving in DMSO (1%); assay type: functional

Sequence of DNA polymerase III PolC-type (P13267 whole entry, the tested form may be a part): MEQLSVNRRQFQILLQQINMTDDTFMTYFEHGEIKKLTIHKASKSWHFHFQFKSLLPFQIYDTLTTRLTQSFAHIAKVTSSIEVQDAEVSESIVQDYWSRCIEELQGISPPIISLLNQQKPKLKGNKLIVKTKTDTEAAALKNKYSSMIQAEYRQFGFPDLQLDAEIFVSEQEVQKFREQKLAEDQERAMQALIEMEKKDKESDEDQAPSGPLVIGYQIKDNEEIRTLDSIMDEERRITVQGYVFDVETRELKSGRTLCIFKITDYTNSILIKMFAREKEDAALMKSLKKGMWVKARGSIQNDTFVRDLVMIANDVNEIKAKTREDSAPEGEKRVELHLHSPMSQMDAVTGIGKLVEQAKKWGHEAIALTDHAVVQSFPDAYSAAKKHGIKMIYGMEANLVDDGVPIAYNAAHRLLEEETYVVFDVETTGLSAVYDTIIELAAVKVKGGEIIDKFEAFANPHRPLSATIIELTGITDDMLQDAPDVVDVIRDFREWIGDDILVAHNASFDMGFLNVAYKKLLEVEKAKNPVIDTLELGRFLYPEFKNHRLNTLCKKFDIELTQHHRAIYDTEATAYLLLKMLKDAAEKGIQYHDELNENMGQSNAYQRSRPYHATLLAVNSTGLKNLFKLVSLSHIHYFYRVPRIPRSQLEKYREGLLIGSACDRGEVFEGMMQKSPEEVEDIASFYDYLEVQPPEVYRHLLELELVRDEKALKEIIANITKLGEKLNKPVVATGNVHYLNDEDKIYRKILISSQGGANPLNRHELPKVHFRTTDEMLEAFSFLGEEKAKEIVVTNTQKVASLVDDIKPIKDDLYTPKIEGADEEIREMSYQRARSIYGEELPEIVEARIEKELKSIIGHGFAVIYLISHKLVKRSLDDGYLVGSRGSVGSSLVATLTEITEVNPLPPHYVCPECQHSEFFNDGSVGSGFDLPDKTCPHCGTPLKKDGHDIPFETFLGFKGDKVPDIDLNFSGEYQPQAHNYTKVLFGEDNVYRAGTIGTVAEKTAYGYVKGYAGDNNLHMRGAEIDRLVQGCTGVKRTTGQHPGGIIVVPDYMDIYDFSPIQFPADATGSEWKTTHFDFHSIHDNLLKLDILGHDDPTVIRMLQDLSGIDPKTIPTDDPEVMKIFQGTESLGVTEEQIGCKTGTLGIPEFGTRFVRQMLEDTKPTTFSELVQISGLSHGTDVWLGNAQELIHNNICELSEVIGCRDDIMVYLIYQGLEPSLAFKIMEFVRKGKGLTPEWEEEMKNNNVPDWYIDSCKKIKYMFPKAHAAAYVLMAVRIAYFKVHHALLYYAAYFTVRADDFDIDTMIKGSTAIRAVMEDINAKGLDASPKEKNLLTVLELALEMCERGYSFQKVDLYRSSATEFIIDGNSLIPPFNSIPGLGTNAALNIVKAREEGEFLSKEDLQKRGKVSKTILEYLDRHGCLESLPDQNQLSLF

SMILES | MIC+/MIC- [1] | MIC [2] | MIC [3] | MIC [4] | MIC [5] | MIC [6] | Ki [7] | MIC [8] | MIC [9]
CCc1cc(Nc2cc(=O)n(CCCCCCCCO)c(=O)[nH]2)ccc1C | 21.3 | 2.5 µg/mL (≈ 6.69 µM) | 2.5 µg/mL (≈ 6.69 µM) |  |  |  |  |  | 
CCc1cc(Nc2cc(=O)n(CC#CCO)c(=O)[nH]2)ccc1C |  | 10 µg/mL (≈ 31.9 µM) | 10 µg/mL (≈ 31.9 µM) | 10 µg/mL (≈ 31.9 µM) | 10 µg/mL (≈ 31.9 µM) | 10 µg/mL (≈ 31.9 µM) |  |  | 
CCc1cc(Nc2cc(=O)n(CCCCNCCO)c(=O)[nH]2)ccc1C |  | > 20 µg/mL |  | > 20 µg/mL | > 20 µg/mL |  | 28 nM | > 20 µg/mL | > 20 µg/mL
CCc1cc(Nc2cc(=O)n(CCCCCO)c(=O)[nH]2)ccc1C | 11.6 | 2.5 µg/mL (≈ 7.54 µM) | 2.5 µg/mL (≈ 7.54 µM) | 5 µg/mL (≈ 15.1 µM) | 2.5 µg/mL (≈ 7.54 µM) | 5 µg/mL (≈ 15.1 µM) | 43 nM | < 1.25 µg/mL | 2.5 µg/mL (≈ 7.54 µM)
CCc1cc(Nc2cc(=O)n(CC(C)=O)c(=O)[nH]2)ccc1C |  | 10 µg/mL (≈ 33.2 µM) | 20 µg/mL (≈ 66.4 µM) |  | 20 µg/mL (≈ 66.4 µM) | 10 µg/mL (≈ 33.2 µM) |  |  | 10 µg/mL (≈ 33.2 µM)
CCc1cc(Nc2cc(=O)n(CCCCN(CCO)CCO)c(=O)[nH]2)ccc1C |  | > 20 µg/mL |  | > 20 µg/mL | > 20 µg/mL |  | 21 nM | > 20 µg/mL | > 20 µg/mL
CCc1cc(Nc2cc(=O)n(CCCCCN3CCc4c([nH]c5ccc(OC)cc45)C3)c(=O)[nH]2)ccc1C |  | 20 µg/mL (≈ 38.8 µM) | 5 µg/mL (≈ 9.7 µM) |  | > 20 µg/mL | 10 µg/mL (≈ 19.4 µM) |  |  | 10 µg/mL (≈ 19.4 µM)
CCc1cc(Nc2cc(=O)n(CCCCC#N)c(=O)[nH]2)ccc1C | 6 | 5 µg/mL (≈ 15.3 µM) | 5 µg/mL (≈ 15.3 µM) | 5 µg/mL (≈ 15.3 µM) | 2.5 µg/mL (≈ 7.66 µM) | 5 µg/mL (≈ 15.3 µM) |  |  | 
CCc1cc(Nc2cc(=O)n(CCCCCOC(C)=O)c(=O)[nH]2)ccc1C |  | 3.75 µg/mL (≈ 10 µM) | 3.75 µg/mL (≈ 10 µM) | 5 µg/mL (≈ 13.4 µM) | 5 µg/mL (≈ 13.4 µM) | 2.5 µg/mL (≈ 6.69 µM) | 68 nM | 0.625 µg/mL (≈ 1.67 µM) | 7.5 µg/mL (≈ 20.1 µM)
CCc1cc(Nc2cc(=O)n(CCCC(C)=O)c(=O)[nH]2)ccc1C |  | 5 µg/mL (≈ 15.2 µM) | 2.5 µg/mL (≈ 7.59 µM) |  | 5 µg/mL (≈ 15.2 µM) | 5 µg/mL (≈ 15.2 µM) |  |  | 2.5 µg/mL (≈ 7.59 µM)
CCc1cc(Nc2cc(=O)n(CCCCCCO)c(=O)[nH]2)ccc1C | 8.7 | 5 µg/mL (≈ 14.5 µM) |  | 5 µg/mL (≈ 14.5 µM) | 2.5 µg/mL (≈ 7.24 µM) | 5 µg/mL (≈ 14.5 µM) |  |  | 
CCOC(=O)CCCCn1c(=O)cc(Nc2ccc(C)c(CC)c2)[nH]c1=O | >12.2 | < 1.25 µg/mL | 2.5 µg/mL (≈ 6.69 µM) |  | 5 µg/mL (≈ 13.4 µM) | > 20 µg/mL |  |  | 
CCc1cc(Nc2cc(=O)n(CCOCCOCCO)c(=O)[nH]2)ccc1C |  | 10 µg/mL (≈ 26.5 µM) | 5 µg/mL (≈ 13.2 µM) |  | 10 µg/mL (≈ 26.5 µM) | > 20 µg/mL |  |  | 10 µg/mL (≈ 26.5 µM)
CCc1cc(Nc2cc(=O)n(CCCOC(C)=O)c(=O)[nH]2)ccc1C |  | 5 µg/mL (≈ 14.5 µM) | 3.75 µg/mL (≈ 10.9 µM) | 3.75 µg/mL (≈ 10.9 µM) | 5 µg/mL (≈ 14.5 µM) | 5 µg/mL (≈ 14.5 µM) | 120 nM | 0.625 µg/mL (≈ 1.81 µM) | 2.5 µg/mL (≈ 7.24 µM)
CCc1cc(Nc2cc(=O)n(CCCCNS(=O)(=O)c3ccc(C)cc3)c(=O)[nH]2)ccc1C |  | 5 µg/mL (≈ 10.6 µM) | 5 µg/mL (≈ 10.6 µM) | 5 µg/mL (≈ 10.6 µM) | 5 µg/mL (≈ 10.6 µM) | > 20 µg/mL | 230 nM | 5 µg/mL (≈ 10.6 µM) | 5 µg/mL (≈ 10.6 µM)
CCc1cc(Nc2cc(=O)n(CCOC(C)=O)c(=O)[nH]2)ccc1C |  | 5 µg/mL (≈ 15.1 µM) | 5 µg/mL (≈ 15.1 µM) | 5 µg/mL (≈ 15.1 µM) | 5 µg/mL (≈ 15.1 µM) | 5 µg/mL (≈ 15.1 µM) | 120 nM | 1.25 µg/mL (≈ 3.77 µM) | 3.75 µg/mL (≈ 11.3 µM)
CCc1cc(Nc2cc(=O)n(CCCCCCCCCCO)c(=O)[nH]2)ccc1C |  | > 20 µg/mL |  | > 20 µg/mL | > 20 µg/mL |  | 51 nM | < 1.25 µg/mL | > 20 µg/mL
CCOC(=O)CCCn1c(=O)cc(Nc2ccc(C)c(CC)c2)[nH]c1=O | 10 |  | 5 µg/mL (≈ 13.9 µM) |  | 5 µg/mL (≈ 13.9 µM) | 5 µg/mL (≈ 13.9 µM) |  |  | 

Reference: ChEMBL document CHEMBL1140385, “Synthesis and antibacterial activity of 3-substituted-6-(3-ethyl-4-methylanilino)uracils” (J Med Chem, 2005)
